Key:
[1] = molecular target: T1, Type-1 angiotensin II receptor (Homo sapiens, UniProt P30556); test: Displacement of [125I]-Sar1Ile8-angiotensin 2 from angiotensin 2 AT1 receptor (unknown origin) after 180 mins by gamma counting analysis
T1 sequence (P30556 whole entry): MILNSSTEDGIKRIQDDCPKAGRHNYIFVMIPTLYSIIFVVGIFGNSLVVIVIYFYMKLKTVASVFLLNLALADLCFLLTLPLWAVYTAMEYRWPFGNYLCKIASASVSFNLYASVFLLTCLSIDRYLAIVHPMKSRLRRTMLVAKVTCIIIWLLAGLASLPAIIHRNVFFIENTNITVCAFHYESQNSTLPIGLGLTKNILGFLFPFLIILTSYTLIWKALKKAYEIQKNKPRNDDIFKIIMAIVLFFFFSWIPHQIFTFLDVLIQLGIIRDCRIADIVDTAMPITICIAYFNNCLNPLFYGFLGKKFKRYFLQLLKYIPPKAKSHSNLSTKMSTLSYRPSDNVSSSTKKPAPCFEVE

[2] = molecular target: T2, Type-2 angiotensin II receptor (Homo sapiens, UniProt P50052); test: Displacement of [125I]-Sar1Ile8-angiotensin 2 from angiotensin 2 AT2 receptor (unknown origin) after 180 mins by gamma counting analysis
T2 sequence (P50052 whole entry): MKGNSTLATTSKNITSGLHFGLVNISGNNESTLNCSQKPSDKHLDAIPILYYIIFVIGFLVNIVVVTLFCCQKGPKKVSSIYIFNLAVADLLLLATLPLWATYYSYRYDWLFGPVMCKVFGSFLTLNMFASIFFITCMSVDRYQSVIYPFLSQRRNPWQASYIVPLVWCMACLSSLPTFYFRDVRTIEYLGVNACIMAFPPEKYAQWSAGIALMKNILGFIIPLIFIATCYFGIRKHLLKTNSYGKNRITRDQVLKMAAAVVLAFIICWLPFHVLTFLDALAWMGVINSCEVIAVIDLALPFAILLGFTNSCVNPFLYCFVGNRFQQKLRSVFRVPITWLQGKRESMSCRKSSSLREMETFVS

[3] = molecular target: T3, Type-1 angiotensin II receptor (Homo sapiens) (UniProt P30556); test: Ratio of losartan IC50 to compound IC50 for angiotensin 2 AT1 receptor (unknown origin)
T3 sequence (whole entry): T1 sequence (P30556 whole entry)

[4] = Antagonist activity at angiotensin 2 receptor in Japanese white rabbit thoracic aorta assessed as inhibition of angiotensin 2-induced contraction after 60 mins by Schild plot analysis; format: tissue-based, Oryctolagus cuniculus
How it was run: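 Helical aortic strips (3-4 mm wide, 15-20 mm long) in 10-mL baths of bicarbonate salt solution (CaCl2·2H2O 2.5, NaHCO3 25, glucose 11.1), 37 °C, 95% O2/5% CO2, isometric tension. 1 h equilibration with 15-min washes; 67 mM KCl sets maximal contraction; 30 min washout; antagonist or vehicle for 60 min, then cumulative Ang II curves, one per strip. Response as % of KCl maximum; pA2 from Schild plot.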

Rattus norvegicus = test: Antihypertensive activity in SHR rat assessed as decrease in blood pressure at 10 mg/kg, po by tail plethysmography; format: functional
How it was run: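 Male SHR, 19-21 weeks old, n = 6 per group, with a vehicle group (water, 10 mL/kg). Single oral dose of 10 mg/kg. Blood pressure and heart rate measured by tail plethysmography in unanesthetized rats after a warming period.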

Structure (SMILES)	IC50 [1]	IC50 [2]	Ratio IC50 [3]	pA2 [4]	Activity (Rattus norvegicus)
CCCc1nc2c(C)cc(NC(=O)c3ccccc3)cc2n1Cc1ccc(-c2ccccc2C(=O)O)cc1	0.0039 µM	0.006 µM			
CCCc1nc2c(C)cc(C(=O)NCCCN3CCOCC3)cc2n1Cc1ccc(-c2ccccc2C(=O)O)cc1	0.01 µM	0.718 µM			
CCCc1nc2c(C)cc(C(=O)N3CCCCC3)cc2n1Cc1ccc(-c2ccccc2C(=O)O)cc1	0.02 µM	0.042 µM			
CCCc1nc2c(C)cc(NC(=O)CCc3ccccc3)cc2n1Cc1ccc(-c2ccccc2C(=O)O)cc1	0.0001 µM	0.149 µM	10	8.43	>30 mmHg
CCCNC(=O)c1cc(C)c2nc(CCC)n(Cc3ccc(-c4ccccc4C(=O)O)cc3)c2c1	1.34 µM				
CCCc1nc2c(C)cc(NC(=O)CC)cc2n1Cc1ccc(-c2ccccc2C(=O)O)cc1	0.0004 µM	0.078 µM			
CCCCc1nc(Cl)c(CO)n1Cc1ccc(-c2ccccc2-c2nnn[nH]2)cc1 [LOSARTAN]				7.92	
CCCc1nc2c(C)cc(C(=O)Nc3ccc(C)cc3)cc2n1Cc1ccc(-c2ccccc2C(=O)O)cc1	0.039 µM	0.061 µM			
CCCC(=O)Nc1cc(C)c2nc(CCC)n(Cc3ccc(-c4ccccc4C(=O)O)cc3)c2c1	0.0003 µM	0.053 µM			
CCCc1nc2c(C)cc(NC(=O)Cc3ccccc3)cc2n1Cc1ccc(-c2ccccc2C(=O)O)cc1	0.0012 µM	0.077 µM		8.21	
CCCc1nc2c(C)cc(NC(=O)c3ccc(C)cc3)cc2n1Cc1ccc(-c2ccccc2C(=O)O)cc1	0.0049 µM	> 10 µM		8.25	
CCCc1nc2c(C)cc(NC(=O)OC)cc2n1Cc1ccc(-c2ccccc2C(=O)O)cc1	0.0007 µM	4.37 µM		8.15	
CCCc1nc2c(C)cc(C(=O)N3CCOCC3)cc2n1Cc1ccc(-c2ccccc2C(=O)O)cc1	1.01 µM				

The next lines start with results.

IC50 [1]	IC50 [2]	Ratio IC50 [3]	Structure (SMILES)	pA2 [4]	Activity (Rattus norvegicus)
1.43 µM			CCCc1nc2c(C)cc(NC(C)=O)cc2n1Cc1ccc(-c2ccccc2C(=O)O)cc1		
0.013 µM	0.164 µM		CCCCNC(=O)c1cc(C)c2nc(CCC)n(Cc3ccc(-c4ccccc4C(=O)O)cc3)c2c1		
0.011 µM	> 10 µM		CCCc1nc2c(C)cc(C(=O)NCCN3CCOCC3)cc2n1Cc1ccc(-c2ccccc2C(=O)O)cc1	8.2	
0.115 µM			CCCc1nc2c(C)cc(C(=O)NCCCc3ccccc3)cc2n1Cc1ccc(-c2ccccc2C(=O)O)cc1		
0.003 µM	> 10 µM	10	CCCc1nc2c(C)cc(C(=O)NCCc3ccccc3)cc2n1Cc1ccc(-c2ccccc2C(=O)O)cc1	8.51	>30 mmHg

Reference: ChEMBL document CHEMBL2434924, “Nonpeptidic angiotensin II AT₁ receptor antagonists derived from 6-substituted aminocarbonyl and acylamino benzimidazoles” (Eur J Med Chem, 2013)
